A selection: hits, their analogues and other compounds. The true share with any hit is near 1.8%.
M4 ag: human M4 muscarinic receptor agonists, primary screen, CHO-K1 cells, Fluo-8 calcium fluorescence | AID 624127, 2012 | activation, % at 3 µM | CHO-K1 hM4/Gqi5; vehicle 0%, full acetylcholine response 100% | 0.14% of 360,000 active;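 active means activation above the run mean over all test wells plus 3 SD, cut at about 32% in these data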;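 further: peak over basal fluorescence ratio per well then scaled between controls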
M5 antag: human M5 muscarinic receptor antagonists, primary screen, CHO cells, Fluo-8 calcium fluorescence; Muscarinic acetylcholine receptor M5 (Homo sapiens), P08912; CHO-hM5 cells, ACh EC80; inhibition, % at 3 µM; 0.59% of 360,000 active;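 active means inhibition above a per-plate cutoff, the mean of that plate's test compounds plus 3 SD, cut at about 27% in these data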
Target sequence (P08912 whole entry, looked up): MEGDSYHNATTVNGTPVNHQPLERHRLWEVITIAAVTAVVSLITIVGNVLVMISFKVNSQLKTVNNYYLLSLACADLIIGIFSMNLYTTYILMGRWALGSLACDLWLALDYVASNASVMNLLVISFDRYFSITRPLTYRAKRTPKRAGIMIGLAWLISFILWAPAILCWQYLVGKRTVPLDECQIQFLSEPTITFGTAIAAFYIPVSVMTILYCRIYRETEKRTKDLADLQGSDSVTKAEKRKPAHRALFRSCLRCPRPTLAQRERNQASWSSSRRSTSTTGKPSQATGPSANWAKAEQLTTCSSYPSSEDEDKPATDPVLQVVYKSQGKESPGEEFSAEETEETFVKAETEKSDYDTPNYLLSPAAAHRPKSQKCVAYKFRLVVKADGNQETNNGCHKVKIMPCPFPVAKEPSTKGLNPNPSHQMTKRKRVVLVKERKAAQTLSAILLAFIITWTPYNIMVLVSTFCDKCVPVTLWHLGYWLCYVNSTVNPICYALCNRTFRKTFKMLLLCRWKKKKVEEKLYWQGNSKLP
M4 antag: human M4 muscarinic receptor antagonists, primary screen, CHO cells, Fluo-8 calcium fluorescence; CHO-hM4 cells, ACh EC80; inhibition, % at 3 µM; 0.73% of 360,000 active; AID 624125, 2012;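 active means inhibition above its plate's cutoff, the mean inhibition of sample wells plus 3 SD, cut at about 27% in these data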
M5 PAM: human M5 muscarinic receptor positive allosteric modulators, primary screen, CHO-K1 cells, Fluo-8 calcium fluorescence. Muscarinic acetylcholine receptor M5 (Homo sapiens), P08912. CHO-K1 hM5, ACh EC20 PAM; 0% = ACh EC20, 100% = ACh EC100. activation, % at 3 µM. 0.3% of 360,000 active. AID 624038, 2012;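 active means activation above the run cutoff, the mean activation of all test compounds plus 3 SD, cut at about 18% in these data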
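system = human M5 receptor in CHO-K1 cells | reagent = EC20 acetylcholine as agonist stimulus | compound dosing = single-point, 3 µM nominal | incubation = Fluo-8 loading 80 min at 37 °C plus 30 min room temperature | detection = Fluo-8 calcium dye fluorescence, kinetic read | benchmarks = low control EC20 acetylcholine (0%), high control EC100 acetylcholine (100%)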
CHRM4 PAM: human M4 muscarinic receptor positive allosteric modulators, primary screen, CHO-K1 cells, Fluo-8 calcium fluorescence; 0.4% of 360,000 active; AID 624126, 2012; CHO-K1 hM4/Gqi5, ACh EC20; 0% = ACh EC20, 100% = maximal ACh; activation, % at 3 µM;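 active means activation above its plate's cutoff, the mean activation of sample wells plus 3 SD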
CHRM5 agonist: human M5 muscarinic receptor agonists, primary screen, CHO-K1 cells, Fluo-8 calcium fluorescence. Muscarinic acetylcholine receptor M5 (Homo sapiens), P08912. CHO-K1 hM5 cells; 0% DMSO wells, 100% maximal acetylcholine response. activation, % at 3 µM. 0.19% of 360,000 active. AID 624037, 2012;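 active means activation above the run's mean over test compounds plus 3 SD, cut at about 23% in these data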;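 further: signal is peak over basal fluorescence ratio across the kinetic read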
Numbers stand for hits; . = inactive.

SMILES | M4 ag | M5 antag | M4 antag | M5 PAM | CHRM4 PAM | CHRM5 agonist
CN1CCN(c2ccccc2/C=C2/C(=O)Nc3ccccc32)CC1 | . | 83 | . | . | . | .
CCS(=O)(=O)C1=NSC2=NC(=O)/C(=C\c3ccc(OS(=O)(=O)c4ccccc4)c(OC)c3)C(=N)N21 | . | . | . | 28.6 | . | .
O=C(O)CC1(O)C(=O)N(Cc2ccccc2)c2ccccc21 (stereo not given) | . | . | . | . | . | .
CN(Cc1ccccn1)C(=O)C1CCC(=O)N(Cc2cccc(C(F)(F)F)c2)C1 (stereo not given) | . | . | . | . | . | .
COc1ccc(NS(=O)(=O)c2ccc(O)c(NC(=O)c3ccc(S(=O)(=O)N4CCCC4)cc3)c2)cc1 | . | . | . | . | . | .
c1ccc(-c2csc3ncnc(NCc4ccccn4)c23)cc1 | . | . | . | . | . | .
COc1ccc(OC)c(-c2cc(C(=O)N3CCN(c4ncccn4)CC3)c3ccccc3n2)c1 | . | 31 | . | . | . | .
O=C(N/N=C/c1ccc(OCc2ccc(F)cc2)cc1)c1ccccc1 | . | . | . | . | 19.8 | .
O=S(=O)(c1cccc2nsnc12)N1CCCC1 | . | . | . | . | . | .
Cc1cccc(NC(=S)NC(=O)CCc2ccccc2)c1 | . | . | . | . | . | .
CCOc1ccccc1NC(=O)C(OC(=O)c1ccc(O)cc1)c1ccccc1 (stereo not given) | . | 29 | . | . | . | .
CC(C)(C)c1ccc(-n2nc(C#N)c(Cl)cc2=O)cc1 | . | 33.0 | 54.5 | . | . | .
Cc1n(Cc2ccccc2)c2ccccc2[n+]1Cc1ccccc1 | . | 28 | . | . | . | .
C[C@@H]1CN(Cc2nc(-c3cccs3)no2)C[C@H](C)O1 | . | . | 27 | . | . | .
O=c1c2ccccc2[nH]c(=S)n1CCN1CCN(Cc2ccccc2)CC1 | . | . | . | . | . | .
CCOC(=O)c1cccc(C2=CC(=O)C[C@H](c3ccc(Cl)cc3)C2)c1 | . | . | . | . | . | .
CCOC(=O)C1CCN(S(=O)(=O)c2cn(C)c(=O)n(C)c2=O)CC1 | . | . | 32 | . | . | .
CCCCN(CC)C(=O)c1cc2cc3ccc(OC)cc3nc2o1 | . | . | . | 42 | . | .
Cc1ccccc1C(=O)Nc1ccccc1C(=O)N/N=C\c1ccco1 | . | . | . | . | 31 | .
Oc1ccccc1Oc1ncc(Br)c(N2CCOCC2)n1 | . | . | 40.2 | . | . | .
C=CCN(c1ccc(OC)cc1)S(=O)(=O)c1ccc(Cl)c(C(=O)OCC(=O)NC2CC2)c1 | . | . | . | . | . | .
CC(C)C(=O)Nc1nc2cc3c(cc2s1)OCCO3 | . | . | . | . | . | .
CCC(C)c1ccccc1N1CC(C(=O)NCCc2ccc(OC)c(OC)c2)CC1=O (stereo not given) | . | . | . | . | . | .
CC1(c2ccc(OC(F)F)cc2)NC(=O)N(CC(=O)Nc2ccc3[nH]c(=O)[nH]c3c2)C1=O (stereo not given) | . | . | . | . | . | .
Cc1noc(C(=O)N2CCN(Cc3ccc4c(c3)OCO4)CC2)c1Cl | . | . | . | . | . | .
CC(=O)/C=C1\SC(CC(=O)O)C(=O)N1c1ccccc1 (stereo not given) | . | . | . | . | 22 | .

Assay outcomes: PubChem, The Scripps Research Institute Molecular Screening Center
